27 compounds from ChEMBL document CHEMBL1641497, “A potent and selective indole N-type calcium channel (Ca(v)2.2) blocker for the treatment of pain” (Bioorg Med Chem Lett, 2011) can be followed below.

The target of data set [1] is T1, Voltage-dependent N-type calcium channel subunit alpha-1B (Homo sapiens, UniProt Q00975). As to the kind of experiment: Blockade of Cav2.2 channel by fluorescent calcium-influx assay. The method in brief: (§1)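 […] Cav2.2 channel block measured in vitro with a fluorescent calcium-influx (FLIPR) assay. Results are reported as % inhibition at 10 μM, with an IC50 (μM) for selected compounds.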
Target sequence in this assay (Q00975 whole entry): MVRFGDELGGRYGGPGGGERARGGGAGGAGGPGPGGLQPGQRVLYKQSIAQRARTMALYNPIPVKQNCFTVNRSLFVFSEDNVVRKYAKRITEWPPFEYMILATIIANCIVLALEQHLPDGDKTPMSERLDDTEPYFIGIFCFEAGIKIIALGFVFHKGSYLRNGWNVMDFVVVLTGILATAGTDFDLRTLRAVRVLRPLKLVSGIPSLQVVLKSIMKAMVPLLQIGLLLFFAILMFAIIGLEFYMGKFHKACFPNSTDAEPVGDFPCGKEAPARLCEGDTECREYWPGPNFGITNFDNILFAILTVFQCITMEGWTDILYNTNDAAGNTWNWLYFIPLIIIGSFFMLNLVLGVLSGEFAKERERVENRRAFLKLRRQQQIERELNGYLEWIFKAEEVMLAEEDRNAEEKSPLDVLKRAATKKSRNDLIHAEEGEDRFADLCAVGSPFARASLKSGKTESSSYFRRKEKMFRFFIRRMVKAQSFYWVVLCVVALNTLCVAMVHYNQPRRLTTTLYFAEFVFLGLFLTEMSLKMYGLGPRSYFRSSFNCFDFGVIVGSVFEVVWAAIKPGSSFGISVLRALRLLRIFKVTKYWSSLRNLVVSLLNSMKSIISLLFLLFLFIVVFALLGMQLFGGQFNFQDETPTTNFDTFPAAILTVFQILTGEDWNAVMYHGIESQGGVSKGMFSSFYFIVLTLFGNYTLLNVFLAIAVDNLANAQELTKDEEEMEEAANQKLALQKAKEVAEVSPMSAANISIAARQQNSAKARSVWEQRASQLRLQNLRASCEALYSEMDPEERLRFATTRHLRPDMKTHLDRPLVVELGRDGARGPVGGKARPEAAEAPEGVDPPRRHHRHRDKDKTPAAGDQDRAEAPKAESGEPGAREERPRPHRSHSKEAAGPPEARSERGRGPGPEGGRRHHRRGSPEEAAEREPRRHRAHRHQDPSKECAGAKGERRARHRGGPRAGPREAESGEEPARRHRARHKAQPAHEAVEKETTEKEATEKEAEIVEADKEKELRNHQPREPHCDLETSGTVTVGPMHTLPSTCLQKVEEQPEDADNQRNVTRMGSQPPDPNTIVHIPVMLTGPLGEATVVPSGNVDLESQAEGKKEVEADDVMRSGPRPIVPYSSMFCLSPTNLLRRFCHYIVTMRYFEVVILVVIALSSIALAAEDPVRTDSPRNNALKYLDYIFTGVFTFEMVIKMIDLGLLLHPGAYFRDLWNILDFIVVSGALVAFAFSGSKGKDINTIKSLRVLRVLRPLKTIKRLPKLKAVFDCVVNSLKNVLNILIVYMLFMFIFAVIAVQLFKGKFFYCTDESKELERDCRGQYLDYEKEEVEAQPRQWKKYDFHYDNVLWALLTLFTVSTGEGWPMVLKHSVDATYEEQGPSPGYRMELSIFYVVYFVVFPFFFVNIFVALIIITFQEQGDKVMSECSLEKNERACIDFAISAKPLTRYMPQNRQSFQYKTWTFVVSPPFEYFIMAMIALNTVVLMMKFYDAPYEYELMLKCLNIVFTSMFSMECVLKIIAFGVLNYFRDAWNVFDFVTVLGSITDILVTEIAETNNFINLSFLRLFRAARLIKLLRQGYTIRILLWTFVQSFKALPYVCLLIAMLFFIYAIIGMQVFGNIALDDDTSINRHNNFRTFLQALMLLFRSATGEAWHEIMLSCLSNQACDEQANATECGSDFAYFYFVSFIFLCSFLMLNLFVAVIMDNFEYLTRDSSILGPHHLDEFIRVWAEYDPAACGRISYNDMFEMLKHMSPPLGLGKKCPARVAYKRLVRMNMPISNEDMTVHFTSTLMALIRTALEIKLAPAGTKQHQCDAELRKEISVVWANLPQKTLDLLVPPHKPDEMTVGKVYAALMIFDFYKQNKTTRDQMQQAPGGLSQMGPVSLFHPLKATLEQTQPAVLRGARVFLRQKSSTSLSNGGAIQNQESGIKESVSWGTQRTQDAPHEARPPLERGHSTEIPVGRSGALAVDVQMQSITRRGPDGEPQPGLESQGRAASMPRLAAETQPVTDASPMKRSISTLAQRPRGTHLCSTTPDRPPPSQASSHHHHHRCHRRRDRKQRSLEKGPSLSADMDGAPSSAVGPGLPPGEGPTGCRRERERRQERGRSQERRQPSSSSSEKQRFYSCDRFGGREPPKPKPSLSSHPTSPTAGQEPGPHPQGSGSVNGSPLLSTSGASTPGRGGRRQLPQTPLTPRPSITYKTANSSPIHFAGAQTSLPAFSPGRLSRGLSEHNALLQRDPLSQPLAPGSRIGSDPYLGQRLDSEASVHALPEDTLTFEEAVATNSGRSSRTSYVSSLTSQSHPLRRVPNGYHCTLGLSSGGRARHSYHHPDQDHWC

Data set [2] addresses T2, Nuclear receptor subfamily 1 group I member 2 (Homo sapiens, UniProt O75469).
T2 sequence (O75469 whole entry): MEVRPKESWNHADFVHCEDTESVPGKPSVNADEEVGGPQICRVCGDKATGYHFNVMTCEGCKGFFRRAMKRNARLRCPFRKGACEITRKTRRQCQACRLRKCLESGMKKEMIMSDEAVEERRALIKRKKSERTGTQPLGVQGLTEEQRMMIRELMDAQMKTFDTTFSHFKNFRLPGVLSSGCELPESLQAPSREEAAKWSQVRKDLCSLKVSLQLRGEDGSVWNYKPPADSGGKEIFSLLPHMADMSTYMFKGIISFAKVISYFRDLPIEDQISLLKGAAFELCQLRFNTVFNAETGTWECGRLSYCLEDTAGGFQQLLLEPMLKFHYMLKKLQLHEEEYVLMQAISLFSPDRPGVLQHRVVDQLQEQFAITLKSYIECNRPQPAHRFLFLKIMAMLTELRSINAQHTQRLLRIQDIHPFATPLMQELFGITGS
As to the kind of experiment: Activity at PXR by induction assay.

For data set [3], the target named is Cav1.2 (voltage-dependent L-type calcium channel subunit alpha-1C) (Homo sapiens, UniProt Q13936). As to the kind of experiment: Blockade of Cav1.2 channel at 10 uM by fluorescent calcium-influx assay. The method in brief: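 Cav1.2 (L-type) channel block measured with a fluorescent calcium-influx FLIPR assay. Results are reported as % inhibition at 10 μM test concentration.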

The next data set has as its system hERG (Homo sapiens). As to the kind of experiment: Blockade of hERG channel at 10 uM by displacement of MK-0499 binding.
Data set [4] deals with T1, Voltage-dependent N-type calcium channel subunit alpha-1B. The data set can be described thus: Blockade of Cav2.2 channel at 10 uM by fluorescent calcium-influx assay. Summed up: as §1
Target sequence in this assay (Q00975 whole entry, looked up): as the sequence (Q00975 whole entry) above
Data set [5] can be described thus: Plasma clearance in rat at 1 mg/kg, iv and 3 mg/kg, po. The data set is classed as ADME, organism-based. The method in brief: (§2)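 Rat PK with 1.0 mg/kg IV and 3.0 mg/kg PO doses, based on plasma analysis. Parameters: Cmax, dose-normalized AUC (μM h kg/mg), plasma clearance (mL/min/kg), Vdss (L/kg), T1/2 (h) and oral bioavailability (%).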
The nature of data set [6]: Half life in rat at 1 mg/kg, iv and 3 mg/kg, po. Type of data set: ADME, organism-based. Conditions: in vivo. The method in brief: as §2
Data set [7] can be described thus: Metabolic stability in human liver microsomes assessed as compound remaining after 60 mins. As to conditions: read-out: Stability. Type of data set: ADME, Microsome. The method in brief: (§3)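 Compounds incubated with human or rat liver microsomes for 60 min. Read-out is the percent of parent compound remaining.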
Data set [8] in a line: Oral bioavailability in rat at 3 mg/kg. Type of data set: ADME, organism-based. As to conditions: in vivo. Summed up: as §2
The subject of the next data set is Rattus norvegicus. The data set can be described thus: Dose normalized AUC in rat at 1 mg/kg, iv and 3 mg/kg, po. Type of data set: ADME, organism-based. As to conditions: in vivo. Summed up: as §2
A short description of data set [9]: Metabolic stability in rat liver microsomes assessed as compound remaining after 60 mins. The data set is classed as ADME, Microsome. As to conditions: read-out: Stability. Summed up: as §3
Data set [10] addresses Nav1.5 (sodium channel protein type 5 subunit alpha) (Homo sapiens, UniProt Q14524). The data set can be described thus: Blockade of Nav1.5 channel at 10 uM by fluorescent […] assay.

Chain of Cav1.2 (voltage-dependent L-type calcium channel subunit alpha-1C) (Q13936 whole entry): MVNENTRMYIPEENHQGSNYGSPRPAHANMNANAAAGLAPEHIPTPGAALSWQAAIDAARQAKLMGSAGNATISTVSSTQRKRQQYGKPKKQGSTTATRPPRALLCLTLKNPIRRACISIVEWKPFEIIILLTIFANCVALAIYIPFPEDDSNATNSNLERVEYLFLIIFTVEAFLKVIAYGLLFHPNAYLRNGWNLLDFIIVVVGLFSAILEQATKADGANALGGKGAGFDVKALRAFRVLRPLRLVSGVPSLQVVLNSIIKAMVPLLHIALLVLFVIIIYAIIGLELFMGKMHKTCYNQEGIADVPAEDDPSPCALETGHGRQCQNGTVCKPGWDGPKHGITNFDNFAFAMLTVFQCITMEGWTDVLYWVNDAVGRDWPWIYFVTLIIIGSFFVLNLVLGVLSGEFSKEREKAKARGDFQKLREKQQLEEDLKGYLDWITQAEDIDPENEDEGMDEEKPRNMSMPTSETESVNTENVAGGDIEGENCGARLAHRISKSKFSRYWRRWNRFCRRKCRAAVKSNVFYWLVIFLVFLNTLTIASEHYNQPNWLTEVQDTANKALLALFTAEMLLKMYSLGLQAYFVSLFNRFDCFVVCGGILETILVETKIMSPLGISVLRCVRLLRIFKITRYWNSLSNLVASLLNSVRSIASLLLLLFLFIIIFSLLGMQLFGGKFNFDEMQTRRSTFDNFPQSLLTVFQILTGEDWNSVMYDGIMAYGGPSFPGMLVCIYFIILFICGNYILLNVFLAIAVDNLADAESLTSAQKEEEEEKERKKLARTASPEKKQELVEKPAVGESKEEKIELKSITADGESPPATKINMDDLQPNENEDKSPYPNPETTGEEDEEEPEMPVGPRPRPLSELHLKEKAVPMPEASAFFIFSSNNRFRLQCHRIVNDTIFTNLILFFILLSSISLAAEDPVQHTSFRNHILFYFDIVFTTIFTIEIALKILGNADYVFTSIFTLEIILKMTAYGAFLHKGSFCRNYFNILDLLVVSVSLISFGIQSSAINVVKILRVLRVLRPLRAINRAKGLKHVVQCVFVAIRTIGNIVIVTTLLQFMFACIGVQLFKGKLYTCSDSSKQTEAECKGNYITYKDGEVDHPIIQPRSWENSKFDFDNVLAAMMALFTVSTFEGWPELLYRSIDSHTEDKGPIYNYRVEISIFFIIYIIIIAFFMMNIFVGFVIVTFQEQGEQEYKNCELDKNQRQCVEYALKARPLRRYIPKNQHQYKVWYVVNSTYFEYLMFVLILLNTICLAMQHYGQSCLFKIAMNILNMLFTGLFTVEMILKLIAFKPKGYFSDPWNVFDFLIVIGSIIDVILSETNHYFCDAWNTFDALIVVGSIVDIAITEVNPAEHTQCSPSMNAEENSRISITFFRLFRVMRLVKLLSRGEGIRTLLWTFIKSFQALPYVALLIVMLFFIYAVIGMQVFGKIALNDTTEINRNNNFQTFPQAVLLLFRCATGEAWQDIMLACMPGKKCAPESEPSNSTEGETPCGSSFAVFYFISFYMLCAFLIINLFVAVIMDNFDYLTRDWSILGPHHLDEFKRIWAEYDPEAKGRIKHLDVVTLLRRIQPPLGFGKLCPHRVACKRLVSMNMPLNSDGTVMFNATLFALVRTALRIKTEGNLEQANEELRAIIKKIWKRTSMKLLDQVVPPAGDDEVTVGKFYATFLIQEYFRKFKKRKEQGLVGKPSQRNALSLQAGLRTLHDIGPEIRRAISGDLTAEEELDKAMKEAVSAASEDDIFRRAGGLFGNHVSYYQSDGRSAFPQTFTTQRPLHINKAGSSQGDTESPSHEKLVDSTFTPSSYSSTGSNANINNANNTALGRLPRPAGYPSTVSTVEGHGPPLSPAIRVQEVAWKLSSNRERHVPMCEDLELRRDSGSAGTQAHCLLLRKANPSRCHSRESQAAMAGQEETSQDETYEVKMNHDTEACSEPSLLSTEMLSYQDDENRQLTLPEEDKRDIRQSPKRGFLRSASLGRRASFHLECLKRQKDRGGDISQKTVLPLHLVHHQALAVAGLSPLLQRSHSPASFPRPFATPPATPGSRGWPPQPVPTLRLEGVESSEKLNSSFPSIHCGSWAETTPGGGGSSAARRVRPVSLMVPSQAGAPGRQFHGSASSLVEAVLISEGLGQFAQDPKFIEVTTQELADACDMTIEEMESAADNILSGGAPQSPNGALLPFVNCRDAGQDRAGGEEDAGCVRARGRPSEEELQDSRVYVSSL

As to `Cc1cc(C)cc(-c2cc3cc(C(C)(C)C(=O)NC(C)(C)C)ccc3n2CC(=O)NC(C)(C)C)c1`, the IC50 in data set [1] amounted to 190 nM. The same compound returned an EC50 in data set [2] of more than 30000 nM. The inhibition at 10 µM in [3] was 78%; in the data set on hERG (Homo sapiens), 33%. Also, the inhibition in data set [4] came out at 98%.
With `CC(C)(C)NC(=O)Cn1c(-c2ccccc2)cc2cc(C(C)(C)C(=O)NC(C)(C)C)ccc21`, the EC50 in [2] amounted to 1810 nM. In [3], the inhibition at 10 µM turned out to be 79%.
For `CC(C)(C)NC(=O)C(c1ccccn1)n1ccc2cc(C(C)(C)C(=O)NC(C)(C)C)ccc21` (stereo not given), in that order: 600 nM and 64%.
Turning to `Cc1cc(C)cc(-c2cc3cc(OC(F)(F)F)ccc3n2CC(C)O)c1` (stereo not given), the inhibition at 10 µM in data set [3] is 43%. The inhibition in [4] turned out to be 36%.
Turning to `COCCn1c(-c2cc(C)cc(C)c2)cc2cc(C(C)(C)C(=O)NC(C)(C)C)ccc21`, the IC50 in [1] came to 520 nM. Also, the inhibition at 10 µM in [3] was determined as 70%. Besides, the inhibition in data set [4] was 99%.
Compound `CC(C)(C)NC(=O)Cn1c(-c2ccccc2OC(F)(F)F)cc2cc(C(C)(C)C(=O)NC(C)(C)C)ccc21` gave a clearance in [5] of 21 mL/min/kg. Besides, the EC50 in data set [2] is more than 30000 nM. In [3], the inhibition at 10 µM was determined as 79%. In addition, the half-life in data set [6] is 161 min. Moreover, the remaining at 1 h in data set [7] turned out to be 0.04%; in data set [9], 2.5%. In data set [8], the bioavailability amounted to 38%. The compound also came in with an AUC in the data set on Rattus norvegicus of 0.57 µM·kg·h/mg.
Turning to `COC(=O)C(C)(C)c1ccc2c(c1)cc(-c1cc(C)cc(C)c1)n2CC(C)O` (stereo not given), the inhibition at 10 µM in [3] amounted to 64%. The inhibition in data set [4] is 70%.
For `CC(C)(C)NC(=O)Cn1c(-c2cc(F)cc(C(F)(F)F)c2)cc2cc(C(C)(C)C(=O)NC(C)(C)C)ccc21`, in data set [2], the EC50 was more than 30000 nM. In addition, in data set [3], the inhibition at 10 µM was determined as 88%.
For `CC(C)(C)NC(=O)Cn1c(C(=O)NC(C)(C)C)cc2cc(C(C)(C)C(=O)NC(C)(C)C)ccc21`, in that order: 6640 nM and 24%.
In the case of `CC(C)(C)NC(=O)Cn1c(-c2cc(C(F)(F)F)cc(C(F)(F)F)c2)cc2cc(C(C)(C)C(=O)NC(C)(C)C)ccc21`, in [2], the EC50 worked out at 10800 nM. Moreover, the inhibition at 10 µM in [3] was 61%.
Consider `CCOC(=O)C(C)(C)c1ccc2c(c1)c([C@H](C)CO)c(-c1cc(C)cc(C)c1)n2C(=O)OC(C)(C)C`, for which, in data set [1], the IC50 was 600 nM. For the same compound, the figures for the inhibition at 10 µM in data set [3] and in data set [10] were 40% and 25%, respectively.
With `Cc1cc(C)cc(-c2cc3cc(C(C)(C)C(=O)NC(C)(C)C)ccc3n2Cc2ccc(Cl)cc2)c1`, in [4], the inhibition came out at 36%.
In data set [2], `CC(C)(C)NC(=O)Cn1c(C(C)(C)C)cc2cc(C(C)(C)C(=O)NC(C)(C)C)ccc21` yielded an EC50 of 570 nM. In data set [3], the inhibition at 10 µM amounted to 47%.
Turning to `Cc1cc(C)cc(-c2cc3cc(C(C)(C)C(=O)NC(C)(C)C)ccc3n2Cc2c(C)noc2C)c1`, the IC50 in data set [1] was found to be 540 nM. Also, testing at 10 µM in the data set with hERG (Homo sapiens) gave an inhibition of 65%. Further, the inhibition in [4] came out at 99%.
Regarding `Cc1cc(C)cc(-c2cc3cc(C(C)(C)C(=O)NC(C)(C)C)ccc3n2C(=O)OC(C)(C)C)c1`, in data set [4], the inhibition was 59%.
Compound `CC(C)(C)NC(=O)Cn1c(-c2ccc(F)cc2)cc2cc(C(C)(C)C(=O)NC(C)(C)C)ccc21` displayed an EC50 in data set [2] of more than 30000 nM. Further, in data set [3], the inhibition at 10 µM is 82%.
With `CCCN[C@@H](C)c1c(-c2cc(C)cc(C)c2)[nH]c2ccc(C(C)(C)C(=O)N3C4CCC3CC4)cc12`, the IC50 in [1] is 880 nM. The inhibition at 10 µM was 62% in [3] and 44% in [10].
As for `Cc1cc(C)cc(-c2cc3cc(C(C)(C)C(=O)NC4CC4)ccc3n2CC(C)O)c1` (stereo not given), the IC50 in data set [1] was 1150 nM. For the same compound, in [4], the inhibition amounted to 89%.
For `Cc1cc(C)cc(-c2cc3cc(C(C)(C)C(=O)NCC(F)(F)F)ccc3n2CC(C)O)c1` (stereo not given), in that order: 1170 nM and 91%.
Turning to `Cc1cc(C)cc(-c2cc3cc(C(C)(C)CO)ccc3n2CC(C)O)c1` (stereo not given), the inhibition at 10 µM in [3] is 32%. Further, the inhibition in data set [4] was found to be 44%.
Consider `Cc1cc(C)cc(-c2cc3cc(C(C)(C)C(=O)N(C)C)ccc3n2CC(C)O)c1` (stereo not given), for which, in [1], the IC50 was 870 nM. Besides, the inhibition at 10 µM in data set [3] worked out at 52%. In [4], the inhibition worked out at 89%.
Take `Cc1cc(C)cc(-c2cc3cc(C(C)(C)C(=O)NC(C)(C)C)ccc3[nH]2)c1`: in [4], the inhibition turned out to be 78%.
Take `Cc1cc(C)cc(-c2cc3cc(C(=O)NC(C)(C)C)ccc3n2CC(C)O)c1` (stereo not given): the IC50 in data set [1] was 680 nM. Further, the inhibition at 10 µM in data set [3] is 90%; with hERG (Homo sapiens), 64%. For the same compound, the inhibition in [4] came to 97%.
For `Cc1cc(C)cc(-c2cc3cc(C(C)(C)C(=O)NC(C)(C)C)ccc3n2CC(=O)OC(C)(C)C)c1`, the IC50 in data set [1] is 660 nM. In addition, the inhibition at 10 µM in data set [3] was 48%; in the data set with hERG (Homo sapiens) it was 60%. The inhibition in data set [4] stood at 91%.
Take `COc1ccccc1-c1cc2cc(C(C)(C)C(=O)NC(C)(C)C)ccc2n1CC(=O)NC(C)(C)C`: the EC50 in data set [2] came out at 740 nM. For the same compound, the inhibition at 10 µM in [3] came to 60%.
In data set [5], `CC(C)(C)NC(=O)Cn1c(-c2cccc(OC(F)(F)F)c2)cc2cc(C(C)(C)C(=O)NC(C)(C)C)ccc21` displayed a clearance of 11 mL/min/kg. Further, the EC50 in data set [2] is more than 30000 nM. Further, in [3], the inhibition at 10 µM stood at 93%. The compound also showed a half-life in data set [6] of 136 min. In addition, the remaining at 1 h in data set [7] worked out at 0.82%; in [9] it was 22%. In [8], this compound returned a bioavailability of 26%. In addition, the AUC in the data set with Rattus norvegicus is 0.83 µM·kg·h/mg.
Compound `CC(C)(C)NC(=O)Cn1c(-c2ccc(F)cc2F)cc2cc(C(C)(C)C(=O)NC(C)(C)C)ccc21` came in with an EC50 in data set [2] of 940 nM. In addition, the inhibition at 10 µM in data set [3] is 93%.
